# GSIS activator – GLuc luminescence reporter in INS-1E cells, primary screen for activators of glucose-dependent secretion of insulin | INS-1E GLuc reporter insulin secretion, 2-3 h | activation, % at 16.6 µM | hit rate 0.61% among 370,000 | AID 743287;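 active = lowest replicate activation of at least 40%, so every replicate reaches that level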;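 also: 0% = median of neutral control wells and 100% = median of IBMX positive control wells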
# ERp5 inh – blocks human ERp5 reductase activity on insulin; Q15084; inhibition, % at 9.99 µM; AID 651711; ERp5 insulin aggregation, absorbance 650 nm, 90 min; hit rate 0.05% among 350,000;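 active = mean replicate inhibition above about 25%, with every replicate also reaching it, limit read from the data, passing the limit was not always enough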
# Target sequence (Q15084 whole entry, looked up): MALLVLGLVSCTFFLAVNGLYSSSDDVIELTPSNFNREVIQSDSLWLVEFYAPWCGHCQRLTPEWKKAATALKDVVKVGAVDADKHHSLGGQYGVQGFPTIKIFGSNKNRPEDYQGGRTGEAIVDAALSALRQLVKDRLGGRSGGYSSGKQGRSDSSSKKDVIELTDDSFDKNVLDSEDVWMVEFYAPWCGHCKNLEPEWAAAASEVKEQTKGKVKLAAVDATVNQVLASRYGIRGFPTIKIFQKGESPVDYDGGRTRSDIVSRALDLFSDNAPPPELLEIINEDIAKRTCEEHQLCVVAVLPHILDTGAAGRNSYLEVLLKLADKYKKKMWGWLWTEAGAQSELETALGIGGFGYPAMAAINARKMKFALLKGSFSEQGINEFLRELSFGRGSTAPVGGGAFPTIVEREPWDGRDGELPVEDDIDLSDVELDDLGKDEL
# FN deposit inh – fibronectin deposition inhibition | AH1F fibroblasts, Alexa488-fibronectin deposition fluorescence, overnight | inhibition, % at 12.6 µM | hit rate 0.086% among 350,000;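 active = mean inhibition across replicates of 30% or more, regardless of how many single replicates reach that level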;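 also: positive control wells lacked labelled fibronectin entirely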
#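 Assay system: AH1F fibroblasts assembling fluorescent fibronectin matrix; Amount: 10000 AH1F cells per well; Buffer or medium: DMEM, 2% serum; Probe or stimulus: Alexa488-fibronectin, 24 nM final in well; Doses: single compound dose, delivered by pin transfer; Incubation: 1 h adhesion, overnight exposure; Measured by: fluorescence 485/525 nm; Read-out: fibronectin deposition inhibition.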
# Env fusion inh – HIV envelope-mediated fusion inhibition; HeLa-JRFL Env/CEM21 cell fusion, luciferase; hit rate 1.1% among 360,000; inhibition, % at 12.3 µM;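 active = mean replicate inhibition score of at least 50 and every replicate individually at or above 50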;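 also: 0% = plate neutral controls and 100% = maraviroc near 300 nM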
# PDI turbidity – PDI (human) enzyme inhibition. P07237. PDI insulin aggregation turbidity, A650, 90 min. inhibition, % at 10 µM. hit rate 0.052% among 350,000. AID 588391;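 active = mean inhibition across replicates of 30% or more, whatever share of single replicates reach that level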
# Active calls of the source: *; x = not tested or not shown; [ ] = another dose, or the depositor's remark. Hits are enriched below; roughly 1.4% of the tested compounds scored in any of these assays.
SMILES,GSIS activator,ERp5 inh,FN deposit inh,Env fusion inh,PDI turbidity
O=C(c1cc2sccc2n1Cc1ccc(F)cc1)N1CCN(c2nc3ccccc3s2)CC1,x,x,7.6,86.6*,4.0
CCCNC(=O)C[C@H]1CC[C@@H]2[C@@H](COc3ccc(NC(=O)c4ccccc4)cc3C(=O)N2C)O1,-7.7,63.7*,-4.6,3.6[16.7 µM],x
N=c1nc2n(cc1F)C1OC(CO)C(O)C1O2 (stereo not given),6.0,-0.6,3.5,68.9*,1.9
CN(C)CCOC(=O)NC12CC3CC(CC(C3)C1)C2,2.7,1.1,-2.4,14.2,8.0
CCOc1ccc(C(=O)C2CCN(CC(=O)Nc3ccccc3N3CCOCC3)CC2)cc1,x,x,x,69.7*,0.7
COc1ccc(-n2cc(-c3ccc(C)cc3)[n+]3c2SCC3)cc1,-31.7,x,x,117.6*,-3.0
COc1cc([N+](=O)[O-])ccc1NC(=O)Nc1cnccn1,5.5,3.7,x,57.5*,-5.6
CCCc1cc2c(O)ccc(O)c2c(=O)o1,7.3,-0.4,3.8,1.0,x
CCS(=O)(=O)N1CC(=O)N2[C@H](CO)[C@@H](c3ccc(-c4ccc(C)cc4)cc3)[C@H]2C1,8.3,-1.9,x,x,x
C[C@@]12C(C[C@H](O)[C@@]34C[C@@H](CCC13)[C@@H](CO)C4=O)[C@](C)(C(=O)O)CC[C@@H]2O (stereo not given in full),-6.6,-0.2,-1.7,-18.8,x
CCCCNc1cc(Cl)nc(N)n1,58.1*,-1.2,-3.9,-17.6,1.1
CS(=O)(=O)Nc1ccc2c(c1)[C@H]1C[C@H](CC(=O)NCc3ccc(-c4ccccc4)cc3)O[C@H](CO)[C@H]1O2,-21.0,x,-8.6,77.8*[16.7 µM],x
C/C(=N\NC(=O)c1cc(C)nc2ccccc12)c1ccccn1,-10.7,0.7,6.7,61.2*,6.8
CC(C)CC#Cc1ccc2c(c1)O[C@@H](CN(C)C(=O)Cc1ccncc1)[C@@H](C)CN([C@@H](C)CO)S2(=O)=O,-12.4,-2.6,x,-9.8[16.7 µM],x
CCCNC(=O)C[C@@H]1C[C@@H]2c3cc(NC(=O)C4CCOCC4)ccc3O[C@@H]2[C@H](CO)O1,10.0,1.1,-24.6,20.5[16.7 µM],x
Cn1c(=O)[nH]c2cc3ccccc3cc21,x,x,2.9,70.1*,11.6
O=P(c1ccccc1)(c1ccccc1)C(c1ccccn1)P(=O)(c1ccccc1)c1ccccc1,-15.1,2.5,5.0,66.4*,-1.8
C#CCN(C[C@H]1[C@H](OC(=O)Nc2cccs2)[C@H](OC(=O)Nc2cccs2)CN(C(=O)OC(C)C)N1C(=O)OC(C)C)S(=O)(=O)c1ccc(C)cc1,-8.5,-4.7,x,116.7*,x
Cc1cnc(C(=O)OC(C)C(=O)NCc2ccccc2)cn1 (stereo not given),59.1*,13.7,-1.4,-16.0,-2.5
C[C@@H]1CN([C@H](C)CO)C(=O)c2cc(NC(=O)Nc3ccccc3)ccc2O[C@@H]1CN(C)S(=O)(=O)c1ccccc1,-5.1,-1.9,x,74.8*[16.7 µM],x
COc1ccc(S(=O)(=O)N(C)C[C@H]2Oc3ccc(NC(=O)NC4CCCCC4)cc3CC(=O)N([C@H](C)CO)C[C@H]2C)cc1,-16.2,-2.4,13.3,-14.5[16.7 µM],x
Cc1cccc(-c2ccc(C3[C@@H]4CN(Cc5ccccc5)C[C@H]3N4)cc2)c1 (stereo not given in full),14.3,1.4,-11.3,x,x
O=S1(=O)CCN(c2ccccc2CC(c2c[nH]c3ccccc23)c2c[nH]c3ccccc23)CC1,-4.0,5.8,4.5,84.9*,19.1
O=C(Nc1nc2c(s1)CCCC2)c1ccc(S(=O)(=O)N2CCCc3ccccc32)cc1,-37.6,x,x,64.0*,-2.9
Cc1ccc(S(=O)(=O)N(C)C[C@H]2Oc3ccc(NC(=O)Cn4cnnn4)cc3CC(=O)N([C@H](C)CO)C[C@@H]2C)cc1,5.9,-11.4,x,1.4[16.7 µM],x
SMILES,GSIS activator,ERp5 inh,FN deposit inh,Env fusion inh,PDI turbidity
O=C(O)c1ccc(NC2=C/C(=N/S(=O)(=O)c3cccs3)c3ccccc3C2=O)cc1,1.1,5.8,-3.5,18.1,-12.2
CSCCC(Nc1ncnc2ccc(Br)cc12)C(=O)O (stereo not given),15.9,-0.2,x,5.2,1.0
CCOC(=O)c1nnn(-c2ccc(OC)cc2)c1N,x,x,32.4*,-69.1,1.5
O=C(C[C@H]1CC[C@H]2NC[C@@H](O)COC[C@@H]2O1)NC1Cc2ccccc2C1,5.6,-1.0,-12.9,-9.0[16.7 µM],x
CCOc1ccc(NC(=O)CCc2c(C)noc2C)cc1OC,5.0,5.3,-0.6,x,8.7
Cc1cc(Br)cc(Cl)c1OC(=O)c1ccncc1,94.4*,-0.8,-1.3,-35.8,-14.1
C[C@@H]1CN([C@@H](C)CO)C(=O)Cc2cc(NC(=O)Cn3cnnn3)ccc2O[C@H]1CN(C)S(=O)(=O)c1ccccc1,-5.7,-8.3,x,2.3[16.7 µM],x
CN1C(=O)c2cc(NC(=O)NC3CCCC3)ccc2OC[C@@H]2O[C@H](CC(=O)NC3CCC3)CC[C@@H]21,5.1,x,0.1,70.8*[16.7 µM],x
CCOC(=O)c1cccc(NS(=O)(=O)c2c(C)[nH]c(=O)[nH]c2=O)c1,x,x,x,15.4,4.8
CCCCCn1c(SCC(=O)OC)nc2c1c(=O)[nH]c(=O)n2C,68.5*,0.9,1.2,-1.5,x
CC(C)CC#Cc1ccc2c(c1)O[C@@H](CN(C)Cc1cccc(F)c1)[C@H](C)CN([C@@H](C)CO)S2(=O)=O,95.3*,-13.4,25.7,-15.9[16.7 µM],x
O=C(c1ccc(F)cc1)N1CC[C@@H]2[C@H](CO)Nc3ccc(C#Cc4ccccc4F)cc3[C@@H]21,-0.6,x,-11.7,x,x
Cc1cccc(C)c1OCC(=O)N=Nc1c(O)[nH]c2ccc(Br)cc12,51.2*,x,-17.1,-44.9,-5.7
C[C@H](CO)N1C[C@H](C)[C@H](CN(C)S(=O)(=O)c2ccccc2)Oc2ccc(NC(=O)Cc3ccccc3)cc2C1=O,-9.6,4.8,x,-9.4[16.7 µM],x
COc1ccccc1C(=O)N1C[C@@H]2[C@H](c3ccccc31)[C@@H](CO)N2C(=O)C1CC1,12.4,x,0.0,x,x
COc1ccc(C(=O)C2CCCN(Cc3cccn3-c3nccs3)C2)cc1OC (stereo not given),80.8*,-2.6,-2.7,9.7,2.6
CCCCc1[nH]c(=O)c(C#N)c2c1CCCC2,99.5*,x,-0.7,-60.9,-4.6
O=C(N/N=C1\CCc2ccccc21)c1ccccc1O,0.7,x,-3.7,-24.4,5.7
CCn1c(-c2ccc(Cl)cc2)n[nH]c1=S,x,x,6.0,60.6*,-2.4
CC[C@@H]1[C@H]2CCCC(=O)N3CC[C@@H](C[C@@H]1OC(=O)NCc1ccccc1)[C@@H]23,-5.1,1.4,2.6,-18.4,7.0
O=C(N/N=C1\CCCc2ccccc21)c1ccccc1Cl,-2.4,27.7*,-4.1,-13.0,5.4
CN1C(=O)c2cc(NC(=O)c3cccc(Cl)c3)ccc2OC[C@H]2O[C@@H](CC(=O)NC3CCCCC3)CC[C@H]21,-9.7,x,-11.0,56.3*[16.7 µM],x
O=C(Nc1ccc(F)cc1)N[C@H]1CC[C@H](CCn2cc(C3(O)CCCC3)nn2)O[C@H]1CO,0.8,0.2,x,9.9[16.7 µM],x
CCn1ncc2c1C(=O)NC1c3ccccc3C(=O)N21 (stereo not given),51.4*,x,3.0,-10.6,2.2
CO[C@@H]1CN(C)C(=O)c2ccc(NC(=O)C3CCC3)cc2OC[C@H](C)N(Cc2ccc(F)cc2)C[C@H]1C,-11.3,-0.5,-10.9,x,x
